This is an account of results in ChEMBL document CHEMBL4819061, “New bioactive 5-arylcarboximidamidopyrazolo[3,4-c]pyridines: Synthesis, cytotoxic activity, mechanistic investigation and structure-activity relationships” (Eur J Med Chem, 2021).

Each structure is given as a SMILES string. Where a name gives a salt, the structure may show the parent alone. Activity calls are given as the source filed them. The rule behind the calls is not given here. Bounds are passed on as bounds.

Assay [1] concerns MDA-MB-231. In words: Cytotoxicity against human MDA-MB-231 cells assessed as reduction in cell viability incubated for 72 hrs by MTT assay. The assay is classed as functional, cell-based. The settings on record: MDA-MB-231, 72 h. The gist of the method:
(§1)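 Cancer lines (MDA-MB-231, HT-1080, PC-3) were grown in DMEM with 10% FBS and penicillin/streptomycin at 37 °C in 5% CO₂. About 5000 cells/well adhered overnight, then serial compound dilutions were added for 72 h, with matching DMSO dilutions (0.5–0.0008% v/v) as controls. MTT (1 mg/ml final, serum-free phenol-red-free DMEM) ran 4 h, was solubilised in 2-propanol, and OD read at 550 nm (ref 690). IC50 is the concentration halving OD versus untreated, mean of three independent experiments.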
For orientation: Formazan colour is commonly taken as a measure of viable cells.

Assay [2] has as its system PC-3. In words: Cytotoxicity against human PC-3 cells assessed as reduction in cell viability incubated for 72 hrs by MTT assay. The assay is classed as functional, cell-based. The settings on record: PC-3, 72 h. The procedure, abridged:
as §1

Assay [3] deals with HT-1080. Briefly: Cytotoxicity against human HT-1080 cells assessed as reduction in cell viability incubated for 72 hrs by MTT assay. Format: functional, cell-based. The settings on record: HT-1080, 72 h. The gist of the method: as §1
The test system of assay [4] is AG1523. Briefly: Cytotoxicity against human AG01523 cells assessed as reduction in cell viability incubated for 72 hrs by MTT assay. The assay is classed as cell-based. The note with it: AG1523, 72 h.
The subject of assay [5] is HT-1080. Briefly: Induction of cell cycle arrest in human HT1080 cells assessed as accumulation at G0/G1 phase at 2 uM incubated for 24 hrs by RNase/PI staining based flow cytometric analysis (reference value: 32.86 %). Format: functional. For orientation: Flow cytometry measures light scatter and fluorescence of single cells or particles in a stream.
For assay [6], the system named is HT-1080. Briefly: Induction of cell cycle arrest in human HT1080 cells assessed as accumulation at S phase at 2 uM incubated for 24 hrs by RNase/PI staining based flow cytometric analysis (reference value: 19.59 %). The assay is classed as functional.
In assay [7] the test system is HT-1080. In words: Induction of cell cycle arrest in human HT1080 cells assessed as accumulation at sub-diploid phase at 2 uM incubated for 24 hrs by RNase/PI staining based flow cytometric analysis (reference value: 5.36 %). Format: functional.
Assay [8] has as its system HT-1080. In words: Induction of cell cycle arrest in human HT1080 cells assessed as accumulation at G2/M phase at 2 uM incubated for 24 hrs by RNase/PI staining based flow cytometric analysis (reference value: 47.55 %). Format: functional.
For assay [9], the system named is HT-1080. In words: Inhibition of ERK phosphorylation in human HT-1080 cells at 20 uM after 15 mins by Western blotting analysis.
The test system of assay [10] is HT-1080. In words: Induction of apoptosis in human HT-1080 cells assessed as increase in PARP cleavage at 2 uM after 24 hrs by Western blotting analysis. A general note: Immunoblotting shows a protein as a band on a membrane.
For assay [11], the target named is RAC-alpha serine/threonine-protein kinase (Homo sapiens) (UniProt P31749). In words: Inhibition of AKT phosphorylation at Ser473 residue in human HT-1080 cells at 20 uM after 15 mins by Western blotting analysis.
Chain of RAC-alpha serine/threonine-protein kinase (Homo sapiens) (P31749 whole entry): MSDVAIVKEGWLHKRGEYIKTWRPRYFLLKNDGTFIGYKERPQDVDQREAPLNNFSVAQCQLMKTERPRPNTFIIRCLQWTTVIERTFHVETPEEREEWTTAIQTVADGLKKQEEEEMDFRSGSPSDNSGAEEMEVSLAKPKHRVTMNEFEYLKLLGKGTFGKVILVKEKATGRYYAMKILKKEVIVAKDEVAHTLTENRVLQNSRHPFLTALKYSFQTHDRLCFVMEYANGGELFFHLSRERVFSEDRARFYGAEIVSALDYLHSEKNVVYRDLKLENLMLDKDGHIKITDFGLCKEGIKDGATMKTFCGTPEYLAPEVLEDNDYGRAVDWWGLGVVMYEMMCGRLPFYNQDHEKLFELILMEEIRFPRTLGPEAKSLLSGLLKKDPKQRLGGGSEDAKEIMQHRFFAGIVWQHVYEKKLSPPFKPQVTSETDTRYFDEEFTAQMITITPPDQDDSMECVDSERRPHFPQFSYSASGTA

Regarding `COc1ccc(Cn2nc(-c3ccccc3)c3cc(C(=N)Nc4cccc(C(F)(F)F)c4)nc(N4CCOCC4)c32)cc1`, in [1], the IC50 was over 50 µM.

On to `COc1cc(Nc2nc(C(=N)Nc3ccccc3)cc3c(-c4ccccc4)n[nH]c23)cc(OC)c1OC`, for which the 50% inhibitory concentration (IC50) in assay [2] came to 5.8 µM; in [3], 3.9 µM; in [1] it was 4.5 µM.

Regarding `COc1ccc(Cn2cc3cc(C(=N)Nc4ccccc4)ncc3n2)cc1`, the IC50 was found to be 32.4 µM in [4], 2.04 µM in assay [2], 1.13 µM in [3] and 1.52 µM in assay [1]. Moreover, in assay [5], the “Percentage of cells in G0/G1 phase” value was determined as 56.57%. Further, the results for the Activity in [6] and in [8] were 7.35% and 36.07%, respectively. The “Percent of cells in sub-diploid (sub-G1) phase” value (“Percent of cells in sub-diploid” below) in [7] is reported as 24.06%. Besides, the inhibition entry in assay [9] is “inactive”. The result in assay [10] was Active.

For the molecule `N=C(Nc1cccc(C(F)(F)F)c1)c1cc2c(-c3ccccc3)n[nH]c2cn1`, the IC50 came to 19.9 µM in [2], 24.6 µM in [3] and 22.3 µM in assay [1].

Turning to `CN1CCN(c2ccc(NC(=N)c3cc4c(-c5ccccc5)n[nH]c4c(N4CCOCC4)n3)cc2)CC1`, the IC50 turned out to be 8.3 µM in assay [2], 5.6 µM in [3] and 3.9 µM in assay [1].

In the case of `Cn1cc2cc(C(=N)Nc3cccc(C(F)(F)F)c3)ncc2n1`, in assay [1], the IC50 was over 50 µM.

For the molecule `COc1ccc(Cn2nc(-c3ccccc3)c3cc(C(=N)Nc4ccc(N5CCN(C)CC5)cc4)nc(NC4CCCCC4)c32)cc1`, the IC50 in assay [4] was 3.33 µM; in assay [2] it was 3.54 µM; in [3], 0.64 µM; in assay [1], 1.29 µM. In assay [5], the “Percentage of cells in G0/G1 phase” value worked out at 38.53%. The Activity in [6] stood at 12.9%; in assay [8], 48.57%. Moreover, in assay [7], the “Percent of cells in sub-diploid” value came to 14.34%. The inhibition entry in assay [9] is “Active”. Further, the outcome in assay [10] was Active.

On to `N=C(Nc1ccccc1)c1cc2cn[nH]c2cn1`, for which the IC50 in assay [1] was over 50 µM.

As to `N=C(Nc1cccc(C(F)(F)F)c1)c1cc2c(-c3ccccc3)n[nH]c2c(NC2CCCCC2)n1`, the IC50 in [2] was determined as 25 µM; in assay [3], 21.2 µM; in assay [1], 24.6 µM.

With `COc1ccc(Cn2ncc3cc(C(=N)Nc4cccc(C(F)(F)F)c4)ncc32)cc1`, the IC50 turned out to be 27.6 µM in assay [2], 24.9 µM in [3] and 29.8 µM in [1].

`CN1CCN(c2ccc(NC(=N)c3cc4c(-c5ccccc5)n[nH]c4cn3)cc2)CC1`: the IC50 in [2] was 17.1 µM; in [3] it was 11.4 µM; in assay [1], 15.9 µM.

For `COc1ccc(Cn2nc(-c3ccccc3)c3cc(C(=N)Nc4ccccc4)ncc32)cc1`, the IC50 in [2] is 6.3 µM; in [3], 4.7 µM; in [1], 5.4 µM.

Take `Cn1nc(-c2ccccc2)c2cc(C(=N)Nc3ccccc3)ncc21`: the IC50 in assay [2] was 17.3 µM; in assay [3], 17.4 µM; in assay [1], 11.1 µM.

Take `COc1ccc(Cn2cc3cc(C(=N)Nc4cccc(C(F)(F)F)c4)ncc3n2)cc1`: the values for the IC50 in [2], in [3] and in [1] were 12.8 µM, 13 µM and 15.5 µM, respectively.

Turning to `COc1cccc2c1C(=O)c1c(O)c3c(c(O)c1C2=O)C[C@@](O)(C(=O)CO)C[C@@H]3O[C@H]1C[C@H](N)[C@H](O)[C@H](C)O1` [DOXORUBICIN HYDROCHLORIDE], the IC50 in [4] came to 0.4 µM; in assay [2] it was 0.38 µM; in assay [3], 0.008 µM; in assay [1], 0.19 µM.

For the molecule `COc1cc(Nc2nc(C(=N)Nc3cccc(C(F)(F)F)c3)cc3c(-c4ccccc4)n[nH]c23)cc(OC)c1OC`, the IC50 in assay [2] was found to be 13.9 µM; in [3], 6.7 µM; in assay [1], 7.6 µM.

On to `N=C(Nc1cccc(C(F)(F)F)c1)c1cc2c(-c3ccccc3)n[nH]c2c(N2CCOCC2)n1`, for which the IC50 in [2] was 17.3 µM; in assay [3], 6.8 µM; in assay [1], 13.3 µM.

On to `N=C(Nc1cccc(C(F)(F)F)c1)c1cc2cn[nH]c2cn1`, for which the IC50 is over 50 µM in assay [2], 36.5 µM in assay [3] and over 50 µM in [1].

On to `COc1cc(Nc2nc(C(=N)Nc3ccc(N4CCN(C)CC4)cc3)cc3c(-c4ccccc4)n[nH]c23)cc(OC)c1OC`, for which the IC50 is 4.3 µM in [2], 3.4 µM in [3] and 4.6 µM in assay [1].

`COc1ccc(Cn2cc3cc(C(=N)Nc4ccc(N5CCN(C)CC5)cc4)ncc3n2)cc1`: the values for the IC50 in assay [2], in [3] and in [1] were 9.9 µM, 3.2 µM and 8 µM, respectively.

Turning to `COc1ccc(Cn2nc(-c3ccccc3)c3cc(C(=N)Nc4ccccc4)nc(NC4CCCCC4)c32)cc1`, the IC50 in assay [4] was determined as 26.8 µM; in assay [2], 1.1 µM; in assay [3], 3.4 µM; in [1], 3.4 µM. In [11] (time 15.0 min), the inhibition entry was “inactive”.

Regarding `Cn1ncc2cc(C(=N)Nc3cccc(C(F)(F)F)c3)ncc21`, the IC50 in [2] was over 50 µM; in [3] it was 33.8 µM; in [1], over 50 µM.

Consider `COc1ccc(Cn2nc(-c3ccccc3)c3cc(C(=N)Nc4ccc(N5CCN(C)CC5)cc4)ncc32)cc1`, for which the IC50 in assay [4] was 10.2 µM; in assay [2], 3.99 µM; in [3] it was 1.09 µM; in [1], 1.76 µM. Moreover, the “Percentage of cells in G0/G1 phase” value in [5] is 46.75%. Also, the Activity in assay [6] was 17.27%; in [8], 35.98%. Besides, the “Percent of cells in sub-diploid” value in assay [7] worked out at 17.77%. The molecule further showed an inhibition in assay [11] (time 15.0 mins) of 100%. Also, in assay [9], the inhibition result was “Active”. For the same molecule, the outcome in [10] was Active.

For `Cn1cc2cc(C(=N)Nc3ccccc3)ncc2n1`, the IC50 in assay [1] was over 50 µM.

With `COc1ccc(Cn2nc(-c3ccccc3)c3cc(C(=N)Nc4cccc(C(F)(F)F)c4)ncc32)cc1`, the half-maximal inhibitory concentration (IC50) in assay [2] is over 50 µM; in assay [3], 46.7 µM; in assay [1], over 50 µM.

On to `COc1ccc(Cn2nc(-c3ccccc3)c3cc(C(=N)Nc4ccccc4)nc(N4CCOCC4)c32)cc1`, for which the IC50 in assay [2] came to 16.4 µM; in assay [3] it was 6.2 µM; in [1], 21.2 µM.

`N=C(Nc1ccccc1)c1cc2c(-c3ccccc3)n[nH]c2c(N2CCOCC2)n1`: the results for the IC50 in assay [2], in [3] and in [1] were 6.8 µM, 4.8 µM and 6.8 µM, respectively.

Regarding `COc1ccc(Cn2ncc3cc(C(=N)Nc4ccccc4)ncc32)cc1`, the 50% inhibitory concentration (IC50) in assay [2] is 36 µM; in assay [3], 25.7 µM; in [1], 34.7 µM.

On to `CN1CCN(c2ccc(NC(=N)c3cc4c(-c5ccccc5)nn(C)c4cn3)cc2)CC1`, for which the IC50 in [4] came to 10.4 µM; in [2], 5.9 µM; in [3], 1.4 µM; in assay [1], 4.9 µM.

On to `CN1CCN(c2ccc(NC(=N)c3cc4cn(C)nc4cn3)cc2)CC1`, for which the IC50 in assay [2] is 24.8 µM; in [3], 21 µM; in [1], 20.5 µM.

For `Cn1ncc2cc(C(=N)Nc3ccccc3)ncc21`, the IC50 in assay [1] was over 50 µM.

Take `COc1ccc(Cn2ncc3cc(C(=N)Nc4ccc(N5CCN(C)CC5)cc4)ncc32)cc1`: the IC50 turned out to be 6.1 µM in assay [2], 5.3 µM in assay [3] and 5.7 µM in [1].

For the molecule `COc1ccc(Cn2nc(-c3ccccc3)c3cc(C(=N)Nc4cccc(C(F)(F)F)c4)nc(NC4CCCCC4)c32)cc1`, in [1], the concentration for half-maximal inhibition (IC50) is over 50 µM.

As for `COc1ccc(Cn2nc(-c3ccccc3)c3cc(C(=N)Nc4cccc(C(F)(F)F)c4)nc(Nc4cc(OC)c(OC)c(OC)c4)c32)cc1`, the IC50 in assay [1] was over 50 µM.

With `CN1CCN(c2ccc(NC(=N)c3cc4cnn(C)c4cn3)cc2)CC1`, the values for the IC50 in [2], in [3] and in [1] were 32.3 µM, 24 µM and 30.2 µM, respectively.

For `Cn1nc(-c2ccccc2)c2cc(C(=N)Nc3cccc(C(F)(F)F)c3)ncc21`, the IC50 is 20.9 µM in assay [2], 17.8 µM in assay [3] and 21.4 µM in [1].

On to `N=C(Nc1ccccc1)c1cc2c(-c3ccccc3)n[nH]c2cn1`, for which the IC50 came to 23 µM in assay [2], 22 µM in assay [3] and 11 µM in assay [1].

As to `CN1CCN(c2ccc(NC(=N)c3cc4cn[nH]c4cn3)cc2)CC1`, the IC50 stood at 45.4 µM in assay [2], 31.3 µM in assay [3] and 47.5 µM in assay [1].

Take `COc1ccc(Cn2nc(-c3ccccc3)c3cc(C(=N)Nc4ccccc4)nc(Nc4cc(OC)c(OC)c(OC)c4)c32)cc1`: the half-inhibitory concentration (IC50) is over 50 µM in assay [2], 11.1 µM in assay [3] and 42.1 µM in assay [1].

One may read the IC50 as the midpoint of a concentration-inhibition curve. As a reminder, the inhibition is the change of the read-out against control, counted positive when it falls.
